Values after ≈ are worked out from the molar mass of the structure shown. Active and inactive are the calls of the source. The rule behind the calls is not given here.
Columns and labels:
Candida albicans [1] = experiment: Upregulation of orf19.4907 gene expression in Candida albicans SC5314 at 3 uM after 15 mins by microarray method relative to control; assay type: functional
How it was run: (§1)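 Log-phase cultures in liquid YEPD were exposed to 3 µM compound (final) for 15 or 45 min, with untreated controls sampled at the same times, in three biological replicates. Total RNA was extracted by glass-bead/phenol-chloroform disruption and integrity-checked. One-color Cy3-labelled cRNA (600 ng) was hybridized for 17 h at 65 °C to 8 × 15K arrays, and fold change was taken versus control.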

Candida albicans [2] = experiment: Antifungal activity against Candida albicans 4T measured at 72 hrs by broth dilution assay; assay type: functional
How it was run: (§2)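 EUCAST broth microdilution, including the update for non-fermenting yeasts (Cryptococcus, Geotrichum), on clinical and reference yeast isolates. Incubated at 37 °C and read at 24, 48 and 72 h. MIC taken as the lowest concentration with no visible growth. For Cryptococcus and Geotrichum, MICs were read only once growth was visible in the control row.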

Candida tropicalis = experiment: Ratio of MIC at 24 hrs to MIC at 48 hrs for Candida tropicalis 86E; assay type: functional
How it was run: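 MICs by EUCAST broth microdilution, with the update for non-fermenting yeasts, incubated at 37 °C. Read at 24, 48 and 72 h as the lowest concentration preventing visible growth.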

Candida parapsilosis [3] = experiment: Antifungal activity against Candida parapsilosis 64E measured at 24 hrs by broth dilution assay; assay type: functional; settings: Lodderomyces parapsilosis; how it was run: as §2
Candida albicans [4] = experiment: Antifungal activity against fluconazole-susceptible Candida albicans ATCC 90028 in immunocompetent Balb/c mouse candidiasis model assessed as reduction in CFU count in spleen at 20 to 40 mg/kg/day, ip regime measured on day 7 post infection; assay type: functional, organism-based
How it was run: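 Immunocompetent BALB/c mice, 10 per strain group, injected in the lateral tail vein with 7 × 10^4 CFU of C. albicans in 200 µL sterile saline. Compound given ip daily, 100 µL of 0.1 mg/mL in DMSO/PEG 400 2:1; fluconazole control ip at 8 mg/kg/day. On day 7, spleen and kidneys were excised, weighed and homogenized in saline, then plated on YPD agar for 2 days at 30 °C. Read-out CFU/g; Wilcoxon rank-sum test, P<0.05.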

Candida albicans [5] = experiment: Antifungal activity against azole-resistant Candida albicans isolate DSY296 in immunocompetent Balb/c mouse candidiasis model assessed as reduction in CFU count in spleen at 40 mg/kg/day, ip regime measured on day 7 post infection; assay type: functional, organism-based
How it was run: (§3)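 Immunocompetent BALB/c mice, 10 per strain group, received 7 × 10^4 CFU of C. albicans in 200 µL saline via the lateral vein. Drug was given i.p. daily at 40 mg/kg/day as a 0.1 mg/mL solution in DMSO/PEG 400 (2:1), 100 µL per dose. On day 7, spleen and kidneys were weighed, homogenized, and plated on YPD agar (2 days, 30 °C) for CFU/g. Analysis used Wilcoxon rank-sum, P<0.05.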

Magnusiomyces capitatus [6] = experiment: Antifungal activity against Geotrichum capitatum measured at 72 hrs by broth dilution assay; assay type: functional; how it was run: as §2
Candida albicans [7] = experiment: Upregulation of ARE2 gene expression in Candida albicans SC5314 at 3 uM after 15 mins by microarray method relative to control; assay type: functional
How it was run: (§4)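 Log-phase C. albicans SC5314 in liquid YEPD exposed to 3 µM final for 15 or 45 min; untreated controls taken at the same time points. Three biological replicates. RNA extracted by glass-bead/phenol-chloroform method and integrity checked. One-color Cy3-labeled cRNA (600 ng) hybridized 17 h at 65 °C to 8 × 15K arrays. Expression expressed as fold change versus control.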

Nakaseomyces glabratus [8] = experiment: Antifungal activity against Candida glabrata 70 measured at 24 hrs by broth dilution assay; assay type: functional; settings: Nakaseomyces glabratus, 70, 24 h; how it was run: as §2
Candida albicans [9] = experiment: Upregulation of orf19.3378 gene expression in Candida albicans SC5314 at 3 uM after 45 mins by microarray method relative to control; assay type: functional; how it was run: as §1
Magnusiomyces capitatus [10] = experiment: Antifungal activity against Geotrichum capitatum measured at 48 hrs by broth dilution assay; assay type: functional; how it was run: as §2
Candida parapsilosis [11] = experiment: Antifungal activity against Candida parapsilosis 81E measured at 72 hrs by broth dilution assay; assay type: functional; settings: Lodderomyces parapsilosis; how it was run: as §2
Candida albicans [12] = experiment: Antifungal activity against Candida albicans ATCC 60193 measured at 48 hrs by broth dilution assay; assay type: functional; settings: ATCC 60193, 48 h; how it was run: as §2
Pichia kudriavzevii = experiment: Antifungal activity against Candida krusei ATCC 14243 measured at 48 hrs by broth dilution assay; assay type: functional; settings: ATCC 14243, 48 h; how it was run: as §2
Candida albicans [13] = experiment: Antifungal activity against Candida albicans ATCC 60193 measured at 24 hrs by broth dilution assay; assay type: functional; settings: ATCC 60193, 24 h; how it was run: as §2
Candida albicans [14] = experiment: Upregulation of TAC1 gene expression in Candida albicans SC5314 at 3 uM after 45 mins by microarray method relative to control; assay type: functional; how it was run: as §4
Candida albicans [15] = experiment: Upregulation of LCB4 gene expression in Candida albicans SC5314 at 3 uM after 15 mins by microarray method relative to control; assay type: functional; how it was run: as §4
Candida albicans [16] = experiment: Antifungal activity against Candida albicans ATCC 60193 up to 96 hrs by broth dilution assay; assay type: functional
Candida albicans [17] = experiment: Antifungal activity against azole-resistant Candida albicans isolate DSY296 in immunocompetent Balb/c mouse candidiasis model assessed as reduction in CFU count in kidney at 40 mg/kg/day, ip regime measured on day 7 post infection; assay type: functional, organism-based; how it was run: as §3
Nakaseomyces glabratus [18] = experiment: Antifungal activity against Candida glabrata 70 measured at 48 hrs by broth dilution assay; assay type: functional; settings: Nakaseomyces glabratus, 70, 48 h; how it was run: as §2
Candida albicans [19] = experiment: Fungicidal activity against Candida albicans ATCC 60193 at 5 uM up to 24 hrs by time kill assay relative to control; assay type: functional
How it was run: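 EUCAST broth microdilution at 37 °C. From wells at MIC, 2×, 4× and 8× MIC, 10 µL aliquots were taken, serially 10-fold diluted in saline and plated on Sabouraud dextrose agar. Plates were incubated at 37 °C for 24/48 h, and 48 h for Cryptococcus and Geotrichum. Done in duplicate, detection limit 10 CFU/mL. A drop of at least 3 Log10 CFU/mL from the initial inoculum in 24 h counts as fungicidal; a smaller drop counts as fungistatic.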

Candida albicans [20] = experiment: Upregulation of orf19.1438 gene expression in Candida albicans SC5314 at 3 uM after 15 mins by microarray method relative to control; assay type: functional; how it was run: as §4
Candida albicans [21] = experiment: Upregulation of ARE2 gene expression in Candida albicans SC5314 at 3 uM after 45 mins by microarray method relative to control; assay type: functional; how it was run: as §4
[22] = Chemical stability in RPMI-1640 buffer at 2 mM up to 72 hrs at 30 degC by LC-UV-MS analysis; settings: 2000 µM
[23] = Antifungal activity against Geotrichum silvicola up to 96 hrs by broth dilution assay; assay type: functional
Candida albicans [24] = experiment: Upregulation of orf19.3089 gene expression in Candida albicans SC5314 at 3 uM after 45 mins by microarray method relative to control; assay type: functional; how it was run: as §1
Cryptococcus neoformans = experiment: Antifungal activity against Cryptococcus neoformans measured at 72 hrs by broth dilution assay; assay type: functional; how it was run: as §2
Candida albicans [25] = experiment: Upregulation of orf19.1887 gene expression in Candida albicans SC5314 at 3 uM after 45 mins by microarray method relative to control; assay type: functional; how it was run: as §1
Candida albicans [26] = experiment: Antifungal activity against Candida albicans 4T measured at 24 hrs by broth dilution assay; assay type: functional; how it was run: as §2

C/C=C/CNC(=N)NCCCCCCCCN1CCCCCCCCNC(=N)NC1=O
fold change (FC) (Candida albicans [1]): 3.9 | MIC (Candida albicans [2]): 5 µM (≈ 2.18 µg/mL) | Ratio (Candida tropicalis): 2 | MIC (Candida parapsilosis [3]): 20 µM (≈ 8.71 µg/mL) | Activity (Candida albicans [4]): Active | Activity (Candida albicans [5]): Active | MIC (Magnusiomyces capitatus [6]): 10 µM (≈ 4.36 µg/mL) | fold change (FC) (Candida albicans [7]): 2.11 | MIC (Nakaseomyces glabratus [8]): > 80 µM | fold change (FC) (Candida albicans [9]): 3.52 | MIC (Magnusiomyces capitatus [10]): 10 µM (≈ 4.36 µg/mL) | MIC (Candida parapsilosis [11]): 40 µM (≈ 17.4 µg/mL) | MIC (Candida albicans [12]): 5 µM (≈ 2.18 µg/mL) | MIC (Pichia kudriavzevii): 80 µM (≈ 34.9 µg/mL) | MIC (Candida albicans [13]): 5 µM (≈ 2.18 µg/mL) | fold change (FC) (Candida albicans [14]): 3.38 | fold change (FC) (Candida albicans [15]): 2.04 | Activity (Candida albicans [16]): Active | Activity (Candida albicans [17]): Active | MIC (Nakaseomyces glabratus [18]): > 80 µM | Activity (Candida albicans [19]): 99.9% | fold change (FC) (Candida albicans [20]): 6.13 | fold change (FC) (Candida albicans [21]): 2.88 | Stability [22]: Stable | Activity [23]: Active | fold change (FC) (Candida albicans [24]): 2.63 | MIC (Cryptococcus neoformans): 20 µM (≈ 8.71 µg/mL) | fold change (FC) (Candida albicans [25]): 3.44 | MIC (Candida albicans [26]): 5 µM (≈ 2.18 µg/mL)

Source: ChEMBL document CHEMBL3808283, “Biological Characterization and in Vivo Assessment of the Activity of a New Synthetic Macrocyclic Antifungal Compound” (J Med Chem, 2016)
